# Source: PubChem
# WT yeast gro inh: growth inhibition of WT yeast, mitochondrial fusion screen; mitochondrial fusion phenotypic screen, WT strain; 190,000 tested, 2.1% active; inhibition, % at 10 µM; AID 1362; in the data active means inhibition above about 58%; tested in S. cerevisiae
# ROMK primary: human ROMK K+ channel modulation, primary screen | B-score at 10 µM | 130,000 tested, 2% active | P48048 | Tet-inducible ROMK, thallium flux fluorescence; actives lie on both sides;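 active means signal ratio slope over the read window, or its plate-corrected B-score, at least 3 SD from the plate mean, either direction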;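 further: B-score of the F/F0 ratio slope over 7 to 12 s after thallium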
# L major viab: inhibitors of Leishmania major promastigote growth. Leishmania major promastigotes, resazurin fluorescence viability. inhibition, % at 10 µM. 200,000 tested, 9% active. AID 1063; in the data active means inhibition above about 50%;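 further: promastigotes grown with compound for 44 hours at 28 °C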
# Diaph act CS: activates diaphorase or chemically reduces, flagging diaphorase assay artifacts | Diaphorase/resazurin coupled assay, resorufin fluorescence, 16 min; hits give high values; 1 = vehicle wells, 0 = NADH-free wells | activation factor at 20 µM | 190,000 tested, 0.005% active;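 active means diaphorase activity raised at least twofold by the compound at 20 µM; inactive means activation factor below 2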
#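 Measured by – red resorufin fluorescence at 544/590 nm excitation/emission · Test system – Clostridium kluyveri diaphorase, purified enzyme · Incubation – reaction time 16 min, room temperature · Buffer or medium – 50 mM HEPES pH 7.4 with 4.542 mM MgCl2, 0.005% Tween 20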
# Cl transport mod: modulators of human KCC2 chloride dependent transport; 190,000 tested, 2.2% active; Q9H2X9; KCC2 cells, thallium flux FluoZin-2 fluorescence; B-score of Tl+ flux slope (higher = more flux/activation; lower = inhibition) at 10 µM;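 active means thallium flux slope and its plate-corrected score both differing from the plate sample mean at a set confidence after two filtering rounds, in either direction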;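 further: slope of fluorescence scaled to starting intensity during 10 to 20 s after thallium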
# Target sequence (Q9H2X9 whole entry, looked up): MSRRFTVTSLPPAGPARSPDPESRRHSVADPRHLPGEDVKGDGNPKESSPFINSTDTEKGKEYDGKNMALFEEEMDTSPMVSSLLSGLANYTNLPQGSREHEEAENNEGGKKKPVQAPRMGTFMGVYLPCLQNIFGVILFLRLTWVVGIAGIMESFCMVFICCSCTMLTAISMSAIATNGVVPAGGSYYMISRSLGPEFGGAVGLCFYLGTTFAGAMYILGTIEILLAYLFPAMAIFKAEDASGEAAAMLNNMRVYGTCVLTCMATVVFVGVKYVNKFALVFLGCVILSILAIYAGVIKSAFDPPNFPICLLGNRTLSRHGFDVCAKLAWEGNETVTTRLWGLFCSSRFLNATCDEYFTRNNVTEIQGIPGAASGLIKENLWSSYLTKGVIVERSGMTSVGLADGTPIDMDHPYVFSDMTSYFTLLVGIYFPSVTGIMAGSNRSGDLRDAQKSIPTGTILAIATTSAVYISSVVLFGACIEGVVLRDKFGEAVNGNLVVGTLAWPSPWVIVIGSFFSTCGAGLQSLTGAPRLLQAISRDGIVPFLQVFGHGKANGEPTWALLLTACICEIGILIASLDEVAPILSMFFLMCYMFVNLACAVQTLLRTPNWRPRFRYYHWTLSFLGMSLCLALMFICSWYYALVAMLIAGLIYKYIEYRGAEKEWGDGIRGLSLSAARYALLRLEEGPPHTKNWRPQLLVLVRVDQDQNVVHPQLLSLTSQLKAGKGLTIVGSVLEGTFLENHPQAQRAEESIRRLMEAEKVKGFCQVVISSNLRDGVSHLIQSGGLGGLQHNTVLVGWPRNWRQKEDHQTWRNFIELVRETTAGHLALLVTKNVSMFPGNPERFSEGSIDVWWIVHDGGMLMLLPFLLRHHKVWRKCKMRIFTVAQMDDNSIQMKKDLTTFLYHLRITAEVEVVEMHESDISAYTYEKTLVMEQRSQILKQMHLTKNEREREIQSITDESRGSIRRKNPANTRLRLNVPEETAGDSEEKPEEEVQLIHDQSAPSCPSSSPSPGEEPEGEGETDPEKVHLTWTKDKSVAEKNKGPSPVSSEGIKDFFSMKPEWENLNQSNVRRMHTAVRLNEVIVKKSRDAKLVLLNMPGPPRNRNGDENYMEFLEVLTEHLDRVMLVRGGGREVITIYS
# Diaphorase inh: counter-screen for diaphorase-based assays: diaphorase inhibitors and chemical oxidizers. diaphorase resazurin-to-resorufin fluorescence, NADH, 16 min; bacterial (C. kluyveri) enzyme, not human. inhibition, % at 20 µM. 190,000 tested, 0.69% active. AID 1217;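 active means primary screen inhibition at 20 µM above a set limit, cut at about 50% in these data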;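 further: plate controls were DMSO with full reaction for no effect and wells lacking NADH for full effect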
#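 Test system: Clostridium kluyveri diaphorase enzyme / Quantity: diaphorase at 0.14 U/mL in enzyme working solution / Incubation: 16-min room-temperature incubation before reading / Benchmarks: NADH-free wells as positive control, DMSO-only neutral wells / Signal: resorufin fluorescence 544/590 nm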
# The depositor's hits bear a star; x = no result given. Most compounds without a hit are left out; they make up all but 12% or so of the library.
SMILES,WT yeast gro inh,ROMK primary,L major viab,Diaph act CS,Cl transport mod,Diaphorase inh
CC(NS(=O)(=O)c1ccc(OCC(=O)Nc2cccc([N+](=O)[O-])c2)cc1)c1ccccc1 (stereo not drawn),-2,x,38,0.8,-0.028,16
CCNC(=S)N(Cc1cc2cc(C)cc(C)c2[nH]c1=O)C1CCCC1,-7,-0.41,99*,0.9,-2.1,14
c1cncc(-c2nc(N3CCOCC3)c3c4c(sc3n2)CCC4)c1,-15,-1.1,13,0.7,0.17,29
CC(C)c1ccc(CN2CCN(C(=O)CCl)CC2)cc1,4,-0.54,99*,1,0.95,2
COc1ccc(C(=O)Oc2cccnc2)cc1,5,-0.14,-7,0.9,-1,12
Cc1ccc(S(=O)(=O)N2CCCCC2)cc1NC(=O)Cc1c[nH]c2ccccc12,-14,x,19,0.7,1.4,28
Cc1ccc(-c2cc(C(F)F)n3ncc(C(=O)N4CCN(c5ccccn5)CC4)c3n2)cc1,26,x,100*,0.8,-2.2,18
Cc1ccc(S(=O)(=O)/N=C2/NC(=O)/C(=C/c3ccc(Br)o3)S2)cc1,-18,-1.9,51*,1,0.76,2
CS(=O)(=O)Cc1nc2ccccc2oc1=O,20,x,100*,0.7,-0.052,26
COC(=O)c1c(NC(NC(C)=O)C(Cl)(Cl)Cl)sc2c1CCCC2 (stereo not drawn),51,x,27,0.8,-0.3,15
CCOC(=O)c1c(C)nc2sc3c(=O)n(-c4ccc(C(C)=O)cc4)nnc3c2c1-c1ccc(Cl)cc1,13,x,54*,0.8,x,22
OCCC1CN(Cc2cn[nH]c2C2CCCCC2)CCN1C1CCCCC1 (stereo not drawn),15,-0.76,-1,x,0.39,x
CN1CCN(CC/C=C2/c3ccccc3Sc3ccc(S(=O)(=O)N(C)C)cc32)CC1,19,x,x,0.8,0.55,22
COc1ccc(CCNC(=O)c2cc(-c3ccccn3)nc3c(Cl)cccc23)cc1OC,9,0.93,10,0.8,-1.2,18
CCOC(=O)c1ccc(NC(=S)N(CCCN2CCCC(C)C2)Cc2ccco2)cc1 (stereo not drawn),15,-1.6,99*,1,0.13,-3
NCCOc1ccccc1Cc1ccccc1,0,-0.75,99*,1.1,1.2,-10
O=C(NCc1cccnc1)C(=O)Nc1nc(C23CC4CC(CC(C4)C2)C3)cs1,x,x,x,x,1.6,x
C=CCn1c(SCC(=O)Nc2ccc(-c3nc4ccc(C)cc4s3)cc2)nnc1-c1ccncc1,-21,0.21,50*,0.9,1.7,14
COc1ccc(/C=C/C(=O)NC(=S)N2CCN(c3ccccn3)CC2)cc1OC,16,1,5,0.8,-0.0068,16
CC(=O)Nc1nc2ccccc2n1CCOc1ccccc1Cl,18,x,99*,0.8,-0.47,19
CCOc1ccc(/C=C(\C#N)C(=O)Nc2cccnc2)cc1,2,x,-7,1,0.42,4
COc1cccc(OC)c1OCCCCN1CCCC1,66*,x,66*,0.9,-0.73,14
CCC/C(=N/NC(=O)c1csc(C)c1C)c1ccc(Cl)s1,3,0.22,-2,0.9,3.7*,12
CCNc1ncnc2c1cnn2C,-1,0.98,-7,1,-0.013,4
COc1ccccc1/C=C/C=N/NC(=O)c1ccc2nc[nH]c2c1,3,1.3,56*,0.9,-1.6,5
SMILES,WT yeast gro inh,ROMK primary,L major viab,Diaph act CS,Cl transport mod,Diaphorase inh
C=CCC(=O)OCC(=O)Nc1ccc(Oc2ccccc2)cc1,-6,0.0051,97*,0.9,x,6
CCN(CC)CCC(=O)Nc1cccc2c1C(=O)c1ccccc1C2=O,x,x,x,x,0.015,x
COc1ccc(NC(=O)c2ccc(-c3ccccc3C(F)(F)F)o2)cc1,67*,0.19,-7,0.9,0.56,15
CCN1CCN(c2cc(C)c3cc(NC(=O)c4ccc5c(c4)OCO5)ccc3n2)CC1,18,x,100*,1.1,-0.13,-7
CCSCCOC(=O)C1=C(C)N(C)C(=O)NC1c1cc(OC)ccc1OC (stereo not drawn),12,0.73,16,0.8,4.2*,16
COc1ccc(N2CCN(c3nc4ccccc4nc3NS(=O)(=O)c3ccccc3)CC2)cc1,33,0.25,-2,0.7,-1,29
O=C(Nc1ccc(NC(=O)C2CCCCC2)nc1)c1ccco1,10,x,86*,0.9,0.03,13
CC(C)CNC(=O)C1CCN(Cc2ccc(OCc3ccccc3)cc2)CC1,26,-1.6,32,0.8,0.52,19
COc1ccc(C2c3ccc4ccccc4c3Oc3ncn(Cc4ccco4)c(=N)c32)cc1OC (stereo not drawn),45,x,58*,0.9,0.52,12
COc1ccc(C(=O)NCc2ccccc2)cc1S(=O)(=O)N1CCCc2ccccc21,4,-1.9,61*,0.9,-3.9,5
CCOC(=O)COc1cccc2c(=O)n(CC(N)=O)ccc12,x,0.13,x,x,-0.67,x
C/C(N)=C(/C#N)C(=O)CSc1nc2cc(Cl)ccc2c(=O)n1-c1ccc(C)cc1,5,x,8,1,8.7*,1
O=C(NCCCn1ccnc1)c1cc(-c2ccc(Br)cc2)on1,25,-0.99,96*,1,-0.89,-3
CCn1c(SCC(=O)N2CCN(c3ccccc3)CC2)nnc1-c1c[nH]c2ccccc12,6,x,58*,0.9,x,6
CN(C)C/C=C/C(O)(c1ccccc1)c1ccccc1,x,x,x,x,-0.99,x
CCC(=O)N1CCc2cc(S(=O)(=O)CCC(=O)Nc3ccc(OC)c(OC)c3)ccc21,-16,0.034,0,1,1.2,-5
CC(=O)N(Cc1nc2sc(C)c(C)c2c(=O)[nH]1)C1CCCC1,-26,-0.62,-6,0.9,-1.4,10
Cc1cc(/C=C2/C(=N)N3C(=NC2=O)SN=C3S(C)(=O)=O)c(C)n1-c1ccccc1F,-18,0.72,1,0.9,-3.3,13
Cn1c(NCC(O)CO)nc2c1c(=O)n(Cc1ccc(Cl)c(Cl)c1)c(=O)n2C (stereo not drawn),2,x,73*,0.8,0.7,16
COc1ccc(C(=O)Nc2ccccc2C(=O)N/N=C/c2cccc3ccccc23)cc1,68*,0.98,26,0.8,-0.64,20
Cc1c[nH]c2cccc(OCC(O)CNC(C)(C)C)c12 (stereo not drawn),0,x,0,0.9,0.98,12
CC1CCN(C2=NC(=O)/C(=C/c3cn(-c4ccccc4)nc3-c3cccc(S(=O)(=O)N(C)C)c3)S2)CC1,-9,0.41,80*,0.7,x,26
CC(CNCc1ccc2c(c1)OCO2)NCc1ccc2c(c1)OCO2 (stereo not drawn),15,x,93*,0.8,x,18
Cc1cccc(C)c1OCC(O)CN1CCN(c2ccccc2)CC1 (stereo not drawn),7,-0.46,15,0.9,-0.75,9
